{
  "source": "ChEMBL document CHEMBL2380272",
  "about": "“Biological evaluation of bisbenzaldehydes against four Mycobacterium species” (Eur J Med Chem, 2013)",
  "key": {"[1]": {"tested_on": "Mycobacterium tuberculosis", "assay": "Antimycobacterial activity against multidrug-resistant Mycobacterium tuberculosis LAM-1 clinical isolate assessed as growth inhibition after 6 days by BACTEC 460-TB method", "type": "functional", "conditions": "LAM-1, 144 h", "procedure,_shortened": "(§1)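 BACTEC 460-TB radiometric assay measuring 14CO2 from 14C-palmitic acid. The MDR LAM-1 isolate was precultured to growth index 300, then inoculated into a fresh vial with compound dilutions made in 7H9 + 10% OADC. Final concentrations were 0.4–1.2 µM. GI was read daily. MIC90 and MIC99 came from comparison with untreated controls diluted 10- and 100-fold. A 0.1 µg/mL isoniazid culture served as the resistance control.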"}, "[2]": {"tested_on": "Mycobacterium tuberculosis", "assay": "Antimycobacterial activity against multidrug-resistant Mycobacterium tuberculosis LAM-1 clinical isolate assessed as growth inhibition at 1 to 1.2 uM after 6 days by BACTEC 460-TB method relative to 10 to 100 times diluted untreated control", "type": "functional", "procedure,_shortened": "as §1"}},
  "data": [
    {"smiles": "O=Cc1ccc(OCCCCCCCCCCOc2ccc(C=O)cc2)cc1", "values": [
      {"measurement": "MIC90", "setting": "[1]", "result": 0.6, "unit": "µM"}
    ]},
    {"smiles": "O=Cc1ccc(OCCCCCCCCCCCCOc2ccc(C=O)cc2)cc1", "values": [
      {"measurement": "MIC90", "setting": "[1]", "result": 0.4, "unit": "µM"},
      {"measurement": "growth inhibition (GI)", "setting": "[2]", "result": 99, "unit": "%"}
    ]},
    {"smiles": "O=Cc1ccc(OCCCCCCCCCCCOc2ccc(C=O)cc2)cc1", "values": [
      {"measurement": "MIC90", "setting": "[1]", "result": 0.6, "unit": "µM"},
      {"measurement": "growth inhibition (GI)", "setting": "[2]", "result": 99, "unit": "%"}
    ]},
    {"smiles": "O=Cc1ccc(OCCCCCCCCCOc2ccc(C=O)cc2)cc1", "values": [
      {"measurement": "MIC90", "setting": "[1]", "result": 0.6, "unit": "µM"}
    ]}
  ]
}
